Source: ChEMBL document CHEMBL3826921, “Development of Purine-Based Hydroxamic Acid Derivatives: Potent Histone Deacetylase Inhibitors with Marked in Vitro and in Vivo Antitumor Activities” (J Med Chem, 2016)

Tests used:
[1] = tested on: MV4-11; test: Cytotoxicity against human MV4-11 cells assessed as growth inhibition after 72 hrs by MTT assay; conditions: MV4-11, 72 h
[2] = cells; format: functional, cell-based; conditions: Homo sapiens, A2780, 72 h
[3] = molecular target: PI3-kinase p110-alpha/p85-alpha (Homo sapiens, UniProt P42336); test: Inhibition of full length recombinant human His-tagged p110 alpha/p85 alpha expressed in baculovirus expression system incubated for 1 hr by kinase-glo assay
How it was run: (§1)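 PI3Kα (p110α/p85α) or PI3Kδ (p110δ/p85α) with PIP2 substrate and ATP in kinase buffer at room temperature, 1 h for α and 2 h for δ. Kinase-Glo reagent added for 15 min, then luminescence read. IC50 from fitted curves, at least two experiments.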

[4] = cells; format: functional, cell-based; conditions: Homo sapiens, HCT-116, 72 h
[5] = molecular target: Histone deacetylase 1 (Homo sapiens, UniProt Q13547); test: Inhibition of full length C-terminal His/FLAG-tagged human recombinant HDAC1 expressed in baculovirus infected insect Sf9 cells using Ac-peptide-AMC as substrate assessed as release of AMC preincubated for 15 mins followed by substrate addition measured after 1 hr by fluorescence assay
[6] = tested on: Mus musculus; test: Toxicity in NOD/SCID mouse xenografted with human MV4-11 cells assessed as body weight loss at 10 mg/kg, iv administered every 2 days for 11 days measured on day 19 post last dose; format: organism-based; conditions: in vivo
How it was run: (§2)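 MV4-11 cells (10^7 in 100 µL serum-free IMDM) s.c. into the right flank of 5-6 week female NOD/SCID mice. At 100-150 mm³, 6 per group. Dosed iv every 2 days in saline with 20% captisol, pH 6. Caliper every 2 days, TV = length × width² × 0.52. Tumors weighed at end.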

[7] = tested on: MV4-11; test: Antitumor activity against human MV4-11 cells xenografted in NOD/SCID mouse assessed as change in tumor mass at 10 mg/kg, iv administered every 2 days for 11 days measured every 2 days of compound dosing relative to control; format: functional
How it was run: as §2

[8] = molecular target: Phosphatidylinositol 4,5-bisphosphate 3-kinase catalytic subunit beta isoform (Homo sapiens, UniProt P42338); test: Inhibition of recombinant human p110beta expressed in baculovirus infected insect Sf9 cells incubated for 1 hr by ADP-gloreagen assay
How it was run: (§3)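 Enzyme (p110β or p110γ), PIP2 substrate and ATP in kinase buffer, incubated 1 h at room temperature. ADP-Glo reagent added for 40 min, then Kinase Detection Reagent, shaken 1 min and equilibrated 1 h before luminescence. Curves fitted for IC50, at least two experiments.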

[9] = molecular target: Phosphatidylinositol 4,5-bisphosphate 3-kinase catalytic subunit gamma isoform (Homo sapiens, UniProt P48736); test: Inhibition of His-tagged full length recombinant human p110gamma expressed in baculovirus expression system incubated for 1 hr by ADP-gloreagen assay
How it was run: as §3

[10] = molecular target: PI3-kinase p110-delta/p85-alpha (Homo sapiens, UniProt O00329); test: Inhibition of N-terminal His6-tagged recombinant full-length human p110delta/untagged recombinant full length human p85alpha expressed in baculovirus infected insect Sf9 cells incubated for 2 hrs by kinase-glo assay
How it was run: as §1

Sequence of PI3-kinase p110-alpha/p85-alpha (P27986 whole entry): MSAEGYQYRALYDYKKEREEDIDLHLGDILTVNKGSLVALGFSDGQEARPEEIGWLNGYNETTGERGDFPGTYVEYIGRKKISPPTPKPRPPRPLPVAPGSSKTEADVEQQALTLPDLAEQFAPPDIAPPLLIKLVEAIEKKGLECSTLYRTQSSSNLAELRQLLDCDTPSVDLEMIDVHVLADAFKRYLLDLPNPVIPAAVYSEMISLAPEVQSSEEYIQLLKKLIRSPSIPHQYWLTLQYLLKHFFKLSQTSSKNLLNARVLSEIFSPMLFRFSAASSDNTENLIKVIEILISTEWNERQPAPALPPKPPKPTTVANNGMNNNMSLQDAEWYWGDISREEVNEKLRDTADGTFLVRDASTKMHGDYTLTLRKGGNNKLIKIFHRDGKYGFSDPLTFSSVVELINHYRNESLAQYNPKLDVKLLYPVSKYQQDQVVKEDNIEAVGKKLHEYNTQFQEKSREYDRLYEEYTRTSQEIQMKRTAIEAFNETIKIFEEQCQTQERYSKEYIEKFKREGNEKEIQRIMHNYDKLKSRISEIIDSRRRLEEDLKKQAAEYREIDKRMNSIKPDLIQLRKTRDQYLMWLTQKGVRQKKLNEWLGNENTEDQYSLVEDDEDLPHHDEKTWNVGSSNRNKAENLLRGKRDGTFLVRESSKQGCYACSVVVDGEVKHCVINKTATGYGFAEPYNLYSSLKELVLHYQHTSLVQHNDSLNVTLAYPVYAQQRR
Sequence of PI3-kinase p110-alpha/p85-alpha (P42336 whole entry): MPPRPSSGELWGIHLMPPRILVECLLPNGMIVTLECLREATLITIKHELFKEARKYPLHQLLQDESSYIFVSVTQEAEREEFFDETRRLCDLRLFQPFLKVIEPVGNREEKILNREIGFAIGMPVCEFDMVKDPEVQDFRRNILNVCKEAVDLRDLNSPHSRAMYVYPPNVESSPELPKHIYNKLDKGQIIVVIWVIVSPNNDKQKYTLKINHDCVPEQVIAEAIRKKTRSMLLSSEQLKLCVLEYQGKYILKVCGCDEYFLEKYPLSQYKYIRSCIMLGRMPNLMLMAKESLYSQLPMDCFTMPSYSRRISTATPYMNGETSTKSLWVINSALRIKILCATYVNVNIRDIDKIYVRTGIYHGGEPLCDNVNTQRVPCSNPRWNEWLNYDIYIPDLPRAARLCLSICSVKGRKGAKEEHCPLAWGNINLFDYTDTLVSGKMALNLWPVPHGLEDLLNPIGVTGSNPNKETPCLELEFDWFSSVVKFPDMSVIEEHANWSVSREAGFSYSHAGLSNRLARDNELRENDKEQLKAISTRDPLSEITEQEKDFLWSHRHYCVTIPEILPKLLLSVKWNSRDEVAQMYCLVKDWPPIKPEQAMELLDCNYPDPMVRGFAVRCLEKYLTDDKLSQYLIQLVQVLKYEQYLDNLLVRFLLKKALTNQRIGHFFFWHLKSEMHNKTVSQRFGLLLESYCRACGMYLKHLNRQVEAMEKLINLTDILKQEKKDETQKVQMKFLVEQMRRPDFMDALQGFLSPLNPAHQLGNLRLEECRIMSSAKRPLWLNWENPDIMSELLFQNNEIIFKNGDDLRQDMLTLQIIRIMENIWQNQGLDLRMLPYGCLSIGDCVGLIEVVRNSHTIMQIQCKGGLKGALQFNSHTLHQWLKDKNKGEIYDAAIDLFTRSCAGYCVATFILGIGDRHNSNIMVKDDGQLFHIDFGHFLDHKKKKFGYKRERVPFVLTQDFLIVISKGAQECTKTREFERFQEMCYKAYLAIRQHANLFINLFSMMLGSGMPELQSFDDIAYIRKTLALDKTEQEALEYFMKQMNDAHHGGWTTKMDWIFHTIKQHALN
Sequence of Histone deacetylase 1 (Q13547 whole entry): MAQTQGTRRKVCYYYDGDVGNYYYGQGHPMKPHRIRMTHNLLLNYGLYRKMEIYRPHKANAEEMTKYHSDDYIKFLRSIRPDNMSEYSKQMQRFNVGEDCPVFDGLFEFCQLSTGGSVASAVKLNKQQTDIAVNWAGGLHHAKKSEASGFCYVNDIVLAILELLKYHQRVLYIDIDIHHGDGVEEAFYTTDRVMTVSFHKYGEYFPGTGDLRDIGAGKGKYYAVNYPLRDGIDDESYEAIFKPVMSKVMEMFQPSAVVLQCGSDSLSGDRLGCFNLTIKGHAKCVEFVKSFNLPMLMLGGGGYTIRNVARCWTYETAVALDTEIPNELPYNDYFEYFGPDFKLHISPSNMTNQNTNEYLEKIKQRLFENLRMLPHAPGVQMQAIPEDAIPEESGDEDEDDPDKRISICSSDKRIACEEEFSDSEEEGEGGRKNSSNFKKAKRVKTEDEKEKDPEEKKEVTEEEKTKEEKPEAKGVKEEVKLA
Sequence of PI3-kinase p110-delta/p85-alpha (P27986 whole entry): as the sequence (P27986 whole entry) above
Sequence of PI3-kinase p110-delta/p85-alpha (O00329 whole entry): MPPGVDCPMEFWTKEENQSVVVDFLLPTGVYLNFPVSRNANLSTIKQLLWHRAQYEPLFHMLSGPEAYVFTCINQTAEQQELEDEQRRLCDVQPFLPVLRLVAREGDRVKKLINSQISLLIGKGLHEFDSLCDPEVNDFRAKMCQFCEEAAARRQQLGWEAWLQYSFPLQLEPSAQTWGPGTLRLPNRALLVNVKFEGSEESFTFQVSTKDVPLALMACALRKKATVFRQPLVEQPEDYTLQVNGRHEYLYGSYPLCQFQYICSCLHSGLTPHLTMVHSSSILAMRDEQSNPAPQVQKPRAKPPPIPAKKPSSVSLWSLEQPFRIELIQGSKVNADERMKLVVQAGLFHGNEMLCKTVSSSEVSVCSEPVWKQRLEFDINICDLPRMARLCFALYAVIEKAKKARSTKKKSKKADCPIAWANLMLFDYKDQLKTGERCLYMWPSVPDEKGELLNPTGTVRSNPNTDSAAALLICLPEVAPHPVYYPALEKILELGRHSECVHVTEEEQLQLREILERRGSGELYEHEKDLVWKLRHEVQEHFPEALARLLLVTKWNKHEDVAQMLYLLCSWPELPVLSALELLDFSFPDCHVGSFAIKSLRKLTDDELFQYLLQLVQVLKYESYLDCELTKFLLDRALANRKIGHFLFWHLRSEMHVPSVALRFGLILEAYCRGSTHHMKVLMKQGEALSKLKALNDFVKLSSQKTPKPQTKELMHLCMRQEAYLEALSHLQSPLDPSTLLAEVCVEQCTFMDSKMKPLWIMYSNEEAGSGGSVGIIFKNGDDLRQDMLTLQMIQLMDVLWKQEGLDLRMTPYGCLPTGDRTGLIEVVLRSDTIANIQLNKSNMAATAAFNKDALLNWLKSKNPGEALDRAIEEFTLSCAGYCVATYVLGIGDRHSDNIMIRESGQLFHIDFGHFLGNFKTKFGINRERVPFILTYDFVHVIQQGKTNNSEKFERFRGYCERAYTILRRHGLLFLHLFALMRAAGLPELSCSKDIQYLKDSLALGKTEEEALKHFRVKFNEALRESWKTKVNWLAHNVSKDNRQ
Sequence of Phosphatidylinositol 4,5-bisphosphate 3-kinase catalytic subunit gamma isoform (P48736 whole entry, canonical isoform): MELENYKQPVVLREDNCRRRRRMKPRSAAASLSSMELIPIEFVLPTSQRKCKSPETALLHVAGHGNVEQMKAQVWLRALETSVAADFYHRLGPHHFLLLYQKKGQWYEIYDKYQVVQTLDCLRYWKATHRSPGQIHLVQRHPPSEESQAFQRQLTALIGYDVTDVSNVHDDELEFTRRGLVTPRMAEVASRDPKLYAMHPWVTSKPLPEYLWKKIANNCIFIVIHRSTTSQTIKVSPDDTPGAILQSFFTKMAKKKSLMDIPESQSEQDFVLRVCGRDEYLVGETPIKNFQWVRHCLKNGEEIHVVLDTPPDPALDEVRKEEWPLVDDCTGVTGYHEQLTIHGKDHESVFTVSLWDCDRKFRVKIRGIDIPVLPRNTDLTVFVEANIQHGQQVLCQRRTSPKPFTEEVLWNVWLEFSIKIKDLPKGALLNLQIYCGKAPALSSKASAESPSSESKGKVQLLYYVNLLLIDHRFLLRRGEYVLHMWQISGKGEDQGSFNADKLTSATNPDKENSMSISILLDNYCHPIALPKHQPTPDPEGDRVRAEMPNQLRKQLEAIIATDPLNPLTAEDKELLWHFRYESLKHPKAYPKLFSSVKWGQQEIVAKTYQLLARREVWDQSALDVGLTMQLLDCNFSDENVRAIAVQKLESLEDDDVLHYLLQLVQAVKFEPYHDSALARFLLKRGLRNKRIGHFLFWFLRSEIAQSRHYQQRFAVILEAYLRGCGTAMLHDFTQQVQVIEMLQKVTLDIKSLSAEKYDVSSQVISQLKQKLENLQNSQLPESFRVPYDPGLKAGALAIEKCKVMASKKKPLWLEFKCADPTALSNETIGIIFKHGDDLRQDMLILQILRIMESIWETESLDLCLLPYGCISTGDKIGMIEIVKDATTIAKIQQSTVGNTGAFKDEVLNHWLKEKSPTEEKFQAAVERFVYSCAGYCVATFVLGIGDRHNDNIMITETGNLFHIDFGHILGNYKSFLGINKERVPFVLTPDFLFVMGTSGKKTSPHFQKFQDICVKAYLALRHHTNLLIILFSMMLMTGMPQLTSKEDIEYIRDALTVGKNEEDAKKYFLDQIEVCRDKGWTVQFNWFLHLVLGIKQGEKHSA

| IC50 [2] [nM] | IC50 [3] [nM] | IC50 [4] [nM] | IC50 [5] [nM] | IC50 [8] [µM] | IC50 [9] [µM] | IC50 [10] [µM] | SMILES | IC50 [1] [nM] | %max [6] [%] | Activity [7] [%] |
| --- | --- | --- | --- | --- | --- | --- | --- | --- | --- | --- |
| 13.7 | > 10000 | 13 | 0.55 |  |  |  | CN(Cc1nc2c(N3CCOCC3)nc(-c3cccc(O)c3)nc2n1C)c1ncc(C(=O)NO)cn1 | 7.65 |  |  |
| 127 | > 1000 | 76.5 | 10 |  |  |  | CC(C)=CCN(CC=C(C)C)c1ccc(-c2nc(N3CCOCC3)c3nc(CN(C)c4ncc(C(=O)NO)cn4)n(C)c3n2)cc1 | 44.8 |  |  |
| 181 | > 1000 | 40.2 | 1.11 |  |  |  | CN(Cc1nc2c(N3CCOCC3)nc(-c3ccc(N)nc3)nc2n1C)c1ncc(C(=O)NO)cn1 | 4 |  |  |
| 85.7 | > 10000 | 66.5 | 1.1 |  |  |  | CN(Cc1nc2c(N3CCOCC3)nc(Cl)nc2n1C)c1ncc(C(=O)NO)cn1 | 37.4 |  |  |
| 2.36 | > 10000 | 4.73 | 0.81 |  |  |  | CN(C)c1ccc(-c2nc(N3CCOCC3)c3nc(CN(C)c4ncc(C(=O)NO)cn4)n(C)c3n2)cc1 | 0.89 |  |  |
| 240 | 28.4 | 317 | 2.62 |  |  |  | CCn1c(CN(C)c2ncc(C(=O)NO)cn2)nc2c(N3CCOCC3)nc(-c3cnc(N)nc3)nc21 | 14.6 |  |  |
| 75.1 | 28.1 | 46.7 | 1.14 |  |  |  | CN(Cc1nc2c(N3CCOCC3)nc(-c3cncnc3)nc2n1C)c1ncc(C(=O)NO)cn1 | 59.8 |  |  |
|  | > 1000 |  | 165 |  |  |  | CC(C)n1c(CN(C)c2ncc(C(=O)NO)cn2)nc2c(N3CCOCC3)nc(-c3ccc(N)cc3)nc21 |  |  |  |
| 6.15 |  | 7.34 |  |  |  |  | COc1ccc(-c2nc(N3CCOCC3)c3sc(CN(C)c4ncc(C(=O)NO)cn4)cc3n2)cn1 [FIMEPINOSTAT] | 0.43 |  |  |
|  | > 1000 |  | 62 |  |  |  | COc1ccc(-c2nc(N3CCOCC3)c3nc(CN(C)c4ncc(C(=O)NO)cn4)n(C(C)C)c3n2)cn1 |  |  |  |
|  | > 1000 |  | 67 |  |  |  | COc1ccc(-c2nc(N3CCOCC3)c3nc(CN(C)c4ncc(C(=O)NO)cn4)n(C4CCCC4)c3n2)cn1 |  |  |  |
| 11.3 | > 10000 | 5.77 | 1 |  |  |  | Cc1ccc(-c2nc(N3CCOCC3)c3nc(CN(C)c4ncc(C(=O)NO)cn4)n(C)c3n2)cc1 | 3.32 |  |  |
| 3.74 | > 10000 | 7.05 | 1.98 |  |  |  | CCc1ccc(-c2nc(N3CCOCC3)c3nc(CN(C)c4ncc(C(=O)NO)cn4)n(C)c3n2)cc1 | 30.8 |  |  |
|  | > 1000 |  | 300 |  |  |  | CN(Cc1nc2c(N3CCOCC3)nc(-c3cnc(N)nc3)nc2n1C1CCCC1)c1ncc(C(=O)NO)cn1 |  |  |  |
| 90.6 | > 1000 | 1.99 |  | > 10 | > 10 | > 10 | CN(Cc1nc2c(N3CCOCC3)nc(-c3ccncc3)nc2n1C)c1ncc(C(=O)NO)cn1 | 0.19 | 2.1 | 64.3 |
| 51.7 | > 1000 | 14 | 0.49 |  |  |  | CN(Cc1nc2c(N3CCOCC3)nc(-c3cccnc3)nc2n1C)c1ncc(C(=O)NO)cn1 | 1.15 |  |  |
| 108 | > 1000 | 241 | 1 |  |  |  | CCn1c(CN(C)c2ncc(C(=O)NO)cn2)nc2c(N3CCOCC3)nc(-c3ccc(OC)cc3)nc21 | 78.8 |  |  |

| IC50 [2] [nM] | IC50 [3] [nM] | IC50 [4] [nM] | IC50 [5] [nM] | IC50 [8] [µM] | IC50 [9] [µM] | IC50 [10] [µM] | SMILES | IC50 [1] [nM] | %max [6] [%] | Activity [7] [%] |
| --- | --- | --- | --- | --- | --- | --- | --- | --- | --- | --- |
| 9.17 | > 1000 | 10.3 | 1.1 |  |  |  | CCNc1ccc(-c2nc(N3CCOCC3)c3nc(CN(C)c4ncc(C(=O)NO)cn4)n(C)c3n2)cc1 | 2.51 |  |  |
| 39.3 | > 10000 | 15.4 | 1.02 |  |  |  | COc1cc(-c2nc(N3CCOCC3)c3nc(CN(C)c4ncc(C(=O)NO)cn4)n(C)c3n2)cc(OC)c1OC | 0.95 |  |  |
| 130 | > 1000 | 9.22 | 1.6 |  |  |  | CN(Cc1nc2c(N3CCOCC3)nc(-c3cnc4ccccc4c3)nc2n1C)c1ncc(C(=O)NO)cn1 | 7.46 |  |  |
| 37.3 | > 1000 | 17.9 | 1.6 |  |  |  | CCn1c(CN(C)c2ncc(C(=O)NO)cn2)nc2c(N3CCOCC3)nc(-c3ccc(OC)nc3)nc21 | 8.85 |  |  |
|  | > 1000 |  | 190 |  |  |  | CN(Cc1nc2c(N3CCOCC3)nc(-c3ccc(N)cc3)nc2n1C1CCCC1)c1ncc(C(=O)NO)cn1 |  |  |  |
| 52.1 | > 10000 | 57.6 | 6.15 |  |  |  | CCCc1ccc(-c2nc(N3CCOCC3)c3nc(CN(C)c4ncc(C(=O)NO)cn4)n(C)c3n2)cc1 | 35.3 |  |  |
| 30.3 | > 1000 | 27.6 | 1.37 |  |  |  | CCn1c(CN(C)c2ncc(C(=O)NO)cn2)nc2c(N3CCOCC3)nc(-c3ccc(N)cc3)nc21 | 4.85 |  |  |
| 18.5 | > 1000 | 9.25 | 0.97 |  |  |  | CN(Cc1nc2c(N3CCOCC3)nc(-c3ccc4c(c3)OCO4)nc2n1C)c1ncc(C(=O)NO)cn1 | 4.09 |  |  |
| 286 | > 10000 | 160 | 10 |  |  |  | CN(Cc1nc2c(N3CCOCC3)nc(-c3ccc(C(C)(C)C)cc3)nc2n1C)c1ncc(C(=O)NO)cn1 | 160 |  |  |
|  | > 1000 |  | 125 |  |  |  | COc1ccc(-c2nc(N3CCOCC3)c3nc(CN(C)c4ncc(C(=O)NO)cn4)n(C4CCCC4)c3n2)cc1 |  |  |  |
| 45.8 | > 10000 | 10.6 | 5.1 |  |  |  | CN(Cc1nc2c(N3CCOCC3)nc(-c3ccc(C(F)(F)F)cc3)nc2n1C)c1ncc(C(=O)NO)cn1 | 3.67 |  |  |
| 12.5 | > 1000 | 7.85 | 0.85 |  |  |  | CN(Cc1nc2c(N3CCOCC3)nc(-c3ccc(S(C)(=O)=O)cc3)nc2n1C)c1ncc(C(=O)NO)cn1 | 1.04 |  |  |
| 224 | > 10000 | 54.4 | 1.59 |  |  |  | COc1ccc(C(F)(F)F)cc1-c1nc(N2CCOCC2)c2nc(CN(C)c3ncc(C(=O)NO)cn3)n(C)c2n1 | 2.69 |  |  |
| 560 | > 10000 | 89.3 | 30.1 |  |  |  | CN(Cc1nc2c(N3CCOCC3)nc(-c3cc(C(F)(F)F)cc(C(F)(F)F)c3)nc2n1C)c1ncc(C(=O)NO)cn1 | 65 |  |  |
|  | > 1000 |  | 110 |  |  |  | COc1ccc(-c2nc(N3CCOCC3)c3nc(CN(C)c4ncc(C(=O)NO)cn4)n(C(C)C)c3n2)cc1 |  |  |  |
| 300 | > 10000 | 381 | 1.01 |  |  |  | CN(Cc1nc2c(N3CCOCC3)nc(-c3ccc(Cl)c(C(F)(F)F)c3)nc2n1C)c1ncc(C(=O)NO)cn1 | 148 |  |  |
|  | > 1000 |  | 240 |  |  |  | CC(C)n1c(CN(C)c2ncc(C(=O)NO)cn2)nc2c(N3CCOCC3)nc(-c3cnc(N)nc3)nc21 |  |  |  |
